In ChEMBL document CHEMBL3997766, “Synthesis and pre-clinical studies of new amino-acid ester thiazolide prodrugs” (Eur J Med Chem, 2017):

Experiments:
Rattus norvegicus [1] = test: Toxicity in Sprague-Dawley rat assessed as hemorrhage in duodenum at 75 mg/kg administered as oral gavage qd for 28 consecutive days measured on day 29 by microscopic method; assay type: organism-based; details: in vivo
Procedure, shortened: (§1)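 Sub-acute study in Sprague-Dawley rats dosed orally with a suspension at 10, 30 and 75 mg/kg once daily for 28 consecutive days. Four groups of up to 30 rats each (15M/15F).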

Plasma = test: Drug metabolism in Sprague-Dawley rat assessed as tizoxanide-glucuronide formation in plasma at 30 mg/kg, po administered as single dose measured after 5 mins; assay type: ADME, organism-based; details: in vivo
Procedure, shortened: (§2)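 Plasma tizoxanide and tizoxanide glucuronide were measured and PK parameters derived. AUCs were dose-corrected to 30 mg/kg for bioavailability.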

Rattus norvegicus [2] = test: Tmax in Sprague-Dawley rat assessed as Tizoxanide in plasma at 6.3 mg/kg, iv administered as single dose; assay type: ADME, organism-based; details: in vivo
Procedure, shortened: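 Rats in groups of three got a single oral dose (30 mg/kg) or a single intravenous injection (6 mg/kg). Serial blood samples were taken at 5, 10, 15 and 30 min and at 1, 2, 4, 8, 23 and 24 h post-dose for plasma drug and glucuronide levels. Bioavailability came from oral versus intravenous AUC after dose correction to 30 mg/kg.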

Rattus norvegicus [3] = test: AUC (0 to t) in Sprague-Dawley rat assessed as tizoxanide-glucuronide level in plasma at 30 mg/kg, po administered as single dose; assay type: ADME, organism-based; details: in vivo; procedure, shortened: as §2
Rattus norvegicus [4] = test: Cmax in Sprague-Dawley rat assessed as tizoxanide-glucuronide level in plasma at 30 mg/kg, po administered as single dose; assay type: ADME, organism-based; design: dose 30 mg/kg, route oral; details: in vivo
Procedure, shortened: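 Rats in groups of three received one compound as a single oral dose (30 mg/kg) or a single intravenous injection (6 mg/kg), with four compounds studied separately. Serial blood samples were drawn at 5, 10, 15 and 30 min and at 1, 2, 4, 8, 23 and 24 h post-dose. Plasma parent drug and metabolites were quantified and PK parameters were derived.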

Canis familiaris [5] = test: Toxicity in Beagle dog up to 25 mg/kg, po administered as gelatin capsule once daily for 28 days measured on day 29 followed by two weeks of recovery period; assay type: organism-based, Canis lupus familiaris; details: in vivo, 672 h
Procedure, shortened: (§3)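 Sub-acute study in Beagle dogs dosed orally by gelatin capsule at 5, 15 and 25 mg/kg once a day for 28 consecutive days.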

Rattus norvegicus [6] = test: Toxicity in Sprague-Dawley rat assessed as erosions in stomach at 75 mg/kg administered as oral gavage qd for 28 consecutive days followed by 2 weeks recovery period by microscopic method; assay type: organism-based; details: in vivo, 336 h; procedure, shortened: as §1
Rattus norvegicus [7] = test: Toxicity in Sprague-Dawley rat assessed as effect on respiratory rate by measuring minute volume dose at 100 to 300 mg/kg administered as single dose via oral gavage; assay type: organism-based; details: in vivo
Procedure, shortened: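 Respiratory safety study: conscious rats, 3 groups of 6 (3M/3F), given single oral-gavage doses of 100, 300 or 1000 mg/kg, with an untreated control group. Respiratory rate (breaths per minute), tidal volume and minute volume were recorded, and mortality was noted.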

Canis familiaris [8] = test: Toxicity in Beagle dog assessed as emesis at 25 mg/kg, po administered as gelatin capsule once daily for 28 days measured on day 29; assay type: organism-based, Canis lupus familiaris; details: in vivo, 672 h; procedure, shortened: as §3
Rattus norvegicus [9] = test: Toxicity in Sprague-Dawley rat assessed as increase in liver to body weight ratio at 75 mg/kg administered as oral gavage qd for 28 consecutive days measured on day 29; assay type: organism-based; details: in vivo; procedure, shortened: as §1
Canis familiaris [10] = test: Toxicity in Beagle dog up to 25 mg/kg, po administered as gelatin capsule once daily for 28 days measured on day 29; assay type: organism-based, Canis lupus familiaris; details: in vivo, 672 h; procedure, shortened: as §3
Rattus norvegicus [11] = test: Toxicity in Sprague-Dawley rat assessed as increase in total bilirubin level at 30 to 75 mg/kg administered as oral gavage qd for 28 consecutive days followed by 2 weeks recovery period measured on day 43; assay type: organism-based; details: in vivo, 336 h; procedure, shortened: as §1
Rattus norvegicus [12] = test: Toxicity in Sprague-Dawley rat assessed as body weight gain at 75 mg/kg administered as oral gavage qd for 28 consecutive days measured during last 2 weeks of dosing relative to control; assay type: organism-based; details: in vivo, 336 h; procedure, shortened: as §1
Canis familiaris [13] = test: Toxicity in Beagle dog assessed as change in food consumption up to 25 mg/kg, po administered as gelatin capsule once daily for 28 days; assay type: organism-based, Canis lupus familiaris; details: in vivo, 672 h; procedure, shortened: as §3
Rattus norvegicus [14] = test: Toxicity in Sprague-Dawley rat assessed as eosinophilic cytoplasmic bodies in epithelial cells of stomach at 10 to 75 mg/kg administered as oral gavage qd for 28 consecutive days measured on day 29 by microscopic method; assay type: organism-based; details: in vivo
Procedure, shortened: (§4)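 Sub-acute study in Sprague-Dawley rats: 10, 30 or 75 mg/kg given orally once a day for 28 consecutive days as a yellow suspension. There were 4 groups of up to 30 rats each (15M/15F), including a control. Body weight, clinical observations and terminal findings were assessed.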

Rattus norvegicus [15] = test: Neurotoxicity in Sprague-Dawley rat at 100 to 300 mg/kg, po administered via gavage as single dose after 4 to 24 hrs; assay type: toxicity, organism-based; details: in vivo
Procedure, shortened: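 CNS safety study in rats: single oral-gavage doses of 100, 300 or 1000 mg/kg to 3 groups of 10 (5M/5F), with an untreated control group. Clinical signs (activity, abdominal tone, breathing, tremors, pain response) were recorded at 4 and 24 h after dosing, and mortality was noted.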

Rattus norvegicus [16] = test: Toxicity in Sprague-Dawley rat assessed as hemorrhage in duodenum at 75 mg/kg administered as oral gavage qd for 28 consecutive days followed by 2 weeks recovery period by microscopic method; assay type: organism-based; details: in vivo, 336 h; procedure, shortened: as §1
Canis familiaris [17] = test: Toxicity in Beagle dog assessed as body weight gain up to 25 mg/kg, po administered as gelatin capsule once daily for 28 days measured on day 29; assay type: organism-based, Canis lupus familiaris; details: in vivo, 672 h; procedure, shortened: as §3
Rattus norvegicus [18] = test: Toxicity in Sprague-Dawley rat assessed as decrease in serum total protein level at 75 mg/kg administered as oral gavage qd for 28 consecutive days followed by 2 weeks recovery period measured on day 43; assay type: organism-based; details: in vivo, 336 h; procedure, shortened: as §1
Rattus norvegicus [19] = test: Toxicity in Sprague-Dawley rat assessed as epithelial hyperplasia in stomach at 30 to 75 mg/kg administered as oral gavage qd for 28 consecutive days measured on day 29 by microscopic method; assay type: organism-based; details: in vivo; procedure, shortened: as §4
Rattus norvegicus [20] = test: Toxicity in Sprague-Dawley rat assessed as mixed cell inflammation in stomach at 75 mg/kg administered as oral gavage qd for 28 consecutive days followed by 2 weeks recovery period by microscopic method; assay type: organism-based; details: in vivo, 336 h; procedure, shortened: as §1
Canis familiaris [21] = test: Toxicity in Beagle dog assessed as gross necropsy up to 25 mg/kg, po administered as gelatin capsule once daily for 28 days followed by two weeks of recovery period; assay type: organism-based, Canis lupus familiaris; details: in vivo, 672 h; procedure, shortened: as §3
Rattus norvegicus [22] = test: Toxicity in Sprague-Dawley rat assessed as mucosal hyperplasia in duodenum at 75 mg/kg administered as oral gavage qd for 28 consecutive days followed by 2 weeks recovery period by microscopic method; assay type: organism-based; details: in vivo, 336 h
Procedure, shortened: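 Sub-acute oral toxicity study in Sprague-Dawley rats. The drug was given once daily for 28 consecutive days at 10, 30 or 75 mg/kg, formulated as a suspension. There were 4 groups of up to 30 rats each (15 male, 15 female). The study evaluated systemic exposure to the drug.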

Canis familiaris [23] = test: Toxicity in Beagle dog assessed as decrease in cholesterol level up to 25 mg/kg, po administered as gelatin capsule once daily for 28 days measured on day 29; assay type: organism-based, Canis lupus familiaris; details: in vivo, 672 h; procedure, shortened: as §3
Canis familiaris [24] = test: Toxicity in Beagle dog assessed as effect on hematology up to 25 mg/kg, po administered as gelatin capsule once daily for 28 days measured on day 29; assay type: organism-based, Canis lupus familiaris; details: in vivo, 672 h; procedure, shortened: as §3
Rattus norvegicus [25] = test: Toxicity in Sprague-Dawley rat assessed as eosinophilic cytoplasmic bodies in leukocytes of duodenum at 75 mg/kg administered as oral gavage qd for 28 consecutive days measured on day 29 by microscopic method; assay type: organism-based; details: in vivo; procedure, shortened: as §1

In the case of `CC(C)(C)[C@H](N)C(=O)Oc1ccccc1C(=O)Nc1ncc([N+](=O)[O-])s1.Cl`, the Activity (Rattus norvegicus [1]) is reported as “Toxic”, the Drug metabolism (Plasma) is reported as “Metabolite_Detected” and the Tmax (Rattus norvegicus [2]) is reported as 5 min. The AUCt (Rattus norvegicus [3]) was 23600 ng·h/mL, the Cmax (Rattus norvegicus [4]) was 18600 ng/mL and the Activity (Canis familiaris [5]) was “Non-Toxic”. The Activity (Rattus norvegicus [6]) was “Non-Toxic”, the Activity (Rattus norvegicus [7]) was “Non-Toxic” and the Activity (Canis familiaris [8]) was “Toxic”. The Activity (Rattus norvegicus [9]) was “Toxic”, the Activity (Canis familiaris [10]) was “Non-Toxic” and the Activity (Rattus norvegicus [11]) was “Toxic”. For the same compound, the Activity (Rattus norvegicus [12]) was 4 to 5%, the Activity (Canis familiaris [13]) was “Non-Toxic” and the Activity (Rattus norvegicus [14]) was “Toxic”. For the same compound, the Activity (Rattus norvegicus [15]) was “Non-Toxic”, the Activity (Rattus norvegicus [16]) was “Non-Toxic” and the Activity (Canis familiaris [17]) was “Non-Toxic”. The Activity (Rattus norvegicus [18]) was “Toxic”, the Activity (Rattus norvegicus [19]) was “Toxic” and the Activity (Rattus norvegicus [20]) was “Non-Toxic”. For the same compound, the Activity (Canis familiaris [21]) was “Non-Toxic”, the Activity (Rattus norvegicus [22]) was “Non-Toxic” and the Activity (Canis familiaris [23]) was “Toxic”. The Activity (Canis familiaris [24]) was “Non-Toxic” and the Activity (Rattus norvegicus [25]) was “Toxic”.
